Article PMC3115441 (Chemical biology & drug design, 2011)

What was measured:
[1] = biological target: Serotonin Transporter (SERT) (Homo sapiens, UniProt P31645); assay: NIMH-PDSP radioligand binding, SERT
mice = assay: Acute toxicity, minimal motor impairment; type: in vivo; details: for TOX (30) N/F, animals toxic over tested / TOX (100) N/F, animals toxic over tested / TOX (300) N/F, animals toxic over tested: rotorod; for TOX (30) N/F, animals toxic over tested: 30 mg/kg
[2] = tested on: Metrazol-induced clonic seizures; assay: Subcutaneous Metrazol seizure threshold test; type: in vivo, mice; details: for scMET (30) N/F, animals active over tested: 30 mg/kg; for scMET (100) N/F, animals active over tested: 100 mg/kg
Dopamine 2 (D2) = Dopamine 2 (D2) (Homo sapiens, UniProt P14416); assay: NIMH-PDSP radioligand binding, D2
Dopamine 2 (D2), sequence (P14416 whole entry): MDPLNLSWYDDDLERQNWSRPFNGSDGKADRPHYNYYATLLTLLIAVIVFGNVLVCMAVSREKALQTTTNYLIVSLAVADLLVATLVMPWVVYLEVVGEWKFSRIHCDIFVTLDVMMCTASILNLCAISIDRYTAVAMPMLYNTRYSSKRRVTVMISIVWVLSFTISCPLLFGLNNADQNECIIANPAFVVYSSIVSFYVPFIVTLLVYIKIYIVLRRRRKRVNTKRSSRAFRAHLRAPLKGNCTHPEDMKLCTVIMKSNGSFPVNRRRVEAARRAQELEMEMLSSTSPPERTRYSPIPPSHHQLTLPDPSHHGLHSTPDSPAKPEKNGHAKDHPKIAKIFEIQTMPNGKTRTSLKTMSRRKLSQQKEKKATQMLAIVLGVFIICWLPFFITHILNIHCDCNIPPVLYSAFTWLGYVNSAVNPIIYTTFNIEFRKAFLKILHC

[3] = tested on: PCP site of the NMDA receptor complex; assay: [3H]; type: binding, rat; details: for % inhibition of 1 nM [3H] (+)-MK-801: compound at 10 μM (10,000 nM); for IC50: rat forebrain homogenate, 1 nM (+)-[3H]MK-801; for Ki: read-out: NMDA affinity Ki, calculated by Cheng and Prusoff equation
Procedure, shortened: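 Washed rat forebrain homogenate (30 ug/mL protein) in 10 mM HEPES, pH 7.4, with 1 nM (+)-[3H]MK-801, 100 uM glutamate, 30 uM glycine and varied competitor concentrations. Nonspecific binding was set with 30 uM (+)-MK-801. Incubation ran 2 h at room temperature, then vacuum filtration onto GF/B filters, three buffer washes and scintillation counting.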

Sigma1 = Sigma1 (Rattus norvegicus, UniProt Q9R0C9); assay: NIMH-PDSP radioligand binding, Sigma-1
Sigma1, sequence (Q9R0C9 whole entry): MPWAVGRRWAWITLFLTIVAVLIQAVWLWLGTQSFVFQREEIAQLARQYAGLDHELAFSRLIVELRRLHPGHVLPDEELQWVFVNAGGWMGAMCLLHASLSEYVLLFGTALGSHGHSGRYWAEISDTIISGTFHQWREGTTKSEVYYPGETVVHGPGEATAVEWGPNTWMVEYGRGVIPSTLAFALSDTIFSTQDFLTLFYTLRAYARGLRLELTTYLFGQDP

Sigma2 = biological target: T1, Sigma2 (Rattus norvegicus, UniProt Q5U3Y7); assay: NIMH-PDSP radioligand binding, Sigma-2
T1 sequence (Q5U3Y7 1-176): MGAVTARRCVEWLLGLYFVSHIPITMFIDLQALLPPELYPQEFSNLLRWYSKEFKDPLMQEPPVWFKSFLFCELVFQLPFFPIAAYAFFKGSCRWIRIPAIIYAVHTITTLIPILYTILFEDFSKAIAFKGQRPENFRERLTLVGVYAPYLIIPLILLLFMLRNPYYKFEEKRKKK

[4] = biological target: κ- opioid receptors (KOR) (Rattus norvegicus, UniProt P34975); assay: NIMH-PDSP radioligand binding, KOR
κ- opioid receptors (KOR), sequence (P34975 whole entry): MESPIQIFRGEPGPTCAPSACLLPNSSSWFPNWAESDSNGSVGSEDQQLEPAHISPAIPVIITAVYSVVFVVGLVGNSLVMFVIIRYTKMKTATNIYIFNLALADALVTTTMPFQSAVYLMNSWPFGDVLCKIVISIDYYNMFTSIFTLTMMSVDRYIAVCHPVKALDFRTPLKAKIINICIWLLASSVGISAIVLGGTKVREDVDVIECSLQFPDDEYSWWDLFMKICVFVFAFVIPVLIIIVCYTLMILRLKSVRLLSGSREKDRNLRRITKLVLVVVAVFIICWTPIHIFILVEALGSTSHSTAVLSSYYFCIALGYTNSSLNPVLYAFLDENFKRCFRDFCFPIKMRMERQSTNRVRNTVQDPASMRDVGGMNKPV

Serotonin 2A (5-HT2A) = Serotonin 2A (5-HT2A) (Homo sapiens, UniProt P28223); assay: NIMH-PDSP radioligand binding, 5-HT2A
Serotonin 2A (5-HT2A), sequence (P28223 whole entry): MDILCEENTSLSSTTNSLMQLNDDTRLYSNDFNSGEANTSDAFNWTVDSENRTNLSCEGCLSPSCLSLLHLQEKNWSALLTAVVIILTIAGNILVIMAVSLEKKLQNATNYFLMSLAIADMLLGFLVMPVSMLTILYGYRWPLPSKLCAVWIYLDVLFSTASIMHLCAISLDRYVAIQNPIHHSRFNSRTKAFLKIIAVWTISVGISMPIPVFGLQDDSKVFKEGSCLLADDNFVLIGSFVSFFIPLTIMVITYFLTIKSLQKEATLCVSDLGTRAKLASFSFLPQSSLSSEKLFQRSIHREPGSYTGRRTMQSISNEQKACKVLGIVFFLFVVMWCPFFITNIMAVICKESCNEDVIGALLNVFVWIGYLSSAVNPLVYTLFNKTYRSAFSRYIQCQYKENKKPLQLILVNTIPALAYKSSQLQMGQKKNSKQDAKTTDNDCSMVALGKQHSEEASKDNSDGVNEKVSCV

[5] = biological target: Norepinephrine Transporter (NET) (Homo sapiens, UniProt P23975); assay: NIMH-PDSP radioligand binding, NET
Norepinephrine Transporter (NET), sequence (P23975 whole entry): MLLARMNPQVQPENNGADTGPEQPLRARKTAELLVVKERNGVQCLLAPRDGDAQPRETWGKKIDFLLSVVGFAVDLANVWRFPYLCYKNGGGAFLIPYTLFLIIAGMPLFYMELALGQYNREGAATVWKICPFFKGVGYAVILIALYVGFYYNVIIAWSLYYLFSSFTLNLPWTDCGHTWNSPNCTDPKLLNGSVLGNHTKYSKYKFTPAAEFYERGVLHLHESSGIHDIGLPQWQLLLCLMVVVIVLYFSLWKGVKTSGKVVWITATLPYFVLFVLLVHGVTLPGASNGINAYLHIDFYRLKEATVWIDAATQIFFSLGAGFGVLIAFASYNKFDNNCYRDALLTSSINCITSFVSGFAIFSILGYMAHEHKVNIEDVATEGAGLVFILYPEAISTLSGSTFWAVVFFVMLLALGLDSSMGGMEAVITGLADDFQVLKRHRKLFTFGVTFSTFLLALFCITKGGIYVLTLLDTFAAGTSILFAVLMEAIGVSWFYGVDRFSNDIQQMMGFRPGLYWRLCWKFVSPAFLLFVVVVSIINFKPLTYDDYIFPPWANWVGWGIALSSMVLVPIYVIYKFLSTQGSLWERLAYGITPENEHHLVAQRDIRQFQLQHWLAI

[6] = biological target: μ- opioid receptors (MOR) (Homo sapiens, UniProt P35372); assay: NIMH-PDSP radioligand binding, MOR
μ- opioid receptors (MOR), sequence (P35372 whole entry): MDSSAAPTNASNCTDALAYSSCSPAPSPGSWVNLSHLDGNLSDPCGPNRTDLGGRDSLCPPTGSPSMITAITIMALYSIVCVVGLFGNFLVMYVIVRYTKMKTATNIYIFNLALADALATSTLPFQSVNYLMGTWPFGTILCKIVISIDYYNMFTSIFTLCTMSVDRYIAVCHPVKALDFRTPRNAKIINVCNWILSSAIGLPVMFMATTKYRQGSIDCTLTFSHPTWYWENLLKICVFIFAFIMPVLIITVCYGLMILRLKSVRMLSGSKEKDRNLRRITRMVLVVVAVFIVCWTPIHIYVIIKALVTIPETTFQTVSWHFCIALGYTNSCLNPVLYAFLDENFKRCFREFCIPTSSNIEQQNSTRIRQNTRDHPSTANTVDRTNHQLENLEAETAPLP

Dopamine 1 (D1) = Dopamine 1 (D1) (Homo sapiens, UniProt P21728); assay: NIMH-PDSP radioligand binding, D1
Dopamine 1 (D1), sequence (P21728 whole entry): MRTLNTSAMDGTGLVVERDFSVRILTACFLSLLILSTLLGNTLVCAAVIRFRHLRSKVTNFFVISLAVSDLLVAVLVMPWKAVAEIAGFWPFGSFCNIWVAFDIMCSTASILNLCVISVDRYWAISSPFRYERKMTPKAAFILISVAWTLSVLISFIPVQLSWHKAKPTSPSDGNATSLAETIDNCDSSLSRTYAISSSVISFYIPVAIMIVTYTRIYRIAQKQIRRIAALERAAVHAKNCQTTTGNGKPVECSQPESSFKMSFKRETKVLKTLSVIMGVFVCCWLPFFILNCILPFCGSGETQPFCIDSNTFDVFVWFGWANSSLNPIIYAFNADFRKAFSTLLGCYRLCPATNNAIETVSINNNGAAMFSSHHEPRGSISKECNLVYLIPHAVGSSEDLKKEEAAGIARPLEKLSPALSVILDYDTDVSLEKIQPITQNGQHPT

[7] = biological target: Dopamine Transporter (DAT) (Homo sapiens, UniProt Q01959); assay: NIMH-PDSP radioligand binding, DAT
Dopamine Transporter (DAT), sequence (Q01959 whole entry): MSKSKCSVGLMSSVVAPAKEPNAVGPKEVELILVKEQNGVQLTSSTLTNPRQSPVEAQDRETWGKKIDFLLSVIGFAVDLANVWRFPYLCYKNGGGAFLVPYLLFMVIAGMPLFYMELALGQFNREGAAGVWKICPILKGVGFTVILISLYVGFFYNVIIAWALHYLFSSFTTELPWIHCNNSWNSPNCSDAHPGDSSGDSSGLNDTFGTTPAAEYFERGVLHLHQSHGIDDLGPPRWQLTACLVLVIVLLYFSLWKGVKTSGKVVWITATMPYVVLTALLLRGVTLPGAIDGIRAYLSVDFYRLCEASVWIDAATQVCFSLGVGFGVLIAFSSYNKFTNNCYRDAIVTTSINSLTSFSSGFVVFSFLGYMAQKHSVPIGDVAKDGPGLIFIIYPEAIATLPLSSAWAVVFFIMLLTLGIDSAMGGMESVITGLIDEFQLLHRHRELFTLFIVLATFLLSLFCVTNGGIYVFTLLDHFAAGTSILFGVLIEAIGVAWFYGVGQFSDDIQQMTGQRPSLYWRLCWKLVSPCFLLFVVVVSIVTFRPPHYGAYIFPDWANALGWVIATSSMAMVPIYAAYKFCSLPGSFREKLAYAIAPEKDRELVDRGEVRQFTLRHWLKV

MES-induced seizures = assay: Maximal electroshock; type: in vivo, mice; details: for MES (30) N/F, animals active over tested: 30 mg/kg i.p.; for MES (100) N/F, animals active over tested: 100 mg/kg i.p.
Procedure, shortened: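 Mice received test compound i.p. at 30, 100 or 300 mg/kg in 0.01 ml/g and were tested at various intervals after dosing. Corneal electrodes primed with 0.5% tetracaine HCl electrolyte delivered 60 Hz alternating current, 50 mA, for 0.2 s. An animal counted as protected when the hindlimb tonic extensor component was abolished. Results are scored as animals protected over tested.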

Serotonin Transporter (SERT), sequence (P31645 whole entry): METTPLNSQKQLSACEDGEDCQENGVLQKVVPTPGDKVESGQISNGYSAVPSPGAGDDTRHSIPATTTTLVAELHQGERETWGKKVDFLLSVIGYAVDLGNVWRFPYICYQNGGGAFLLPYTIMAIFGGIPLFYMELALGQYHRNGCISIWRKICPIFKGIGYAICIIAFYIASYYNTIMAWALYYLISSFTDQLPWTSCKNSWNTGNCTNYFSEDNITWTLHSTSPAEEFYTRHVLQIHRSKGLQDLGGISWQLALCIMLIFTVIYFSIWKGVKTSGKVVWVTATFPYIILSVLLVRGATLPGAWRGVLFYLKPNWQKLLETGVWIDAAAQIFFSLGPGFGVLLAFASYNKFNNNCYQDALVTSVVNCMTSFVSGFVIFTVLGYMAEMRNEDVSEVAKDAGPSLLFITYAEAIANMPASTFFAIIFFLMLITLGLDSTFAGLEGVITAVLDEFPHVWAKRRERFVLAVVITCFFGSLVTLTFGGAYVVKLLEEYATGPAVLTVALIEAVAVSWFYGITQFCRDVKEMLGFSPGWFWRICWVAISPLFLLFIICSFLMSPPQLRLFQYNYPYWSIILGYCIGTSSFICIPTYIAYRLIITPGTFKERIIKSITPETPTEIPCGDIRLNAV

SMILES | Ki [1] | TOX comments (mice; 100 mg/kg, 0.5 h) | TOX comments (mice; 300 mg/kg, 0.5 h) | TOX (30) N/F, animals toxic over tested (mice; 0.5 h) | TOX (30) N/F, animals toxic over tested (mice; 4.0 h) | TOX (100) N/F, animals toxic over tested (mice; 100 mg/kg, 0.5 h) | TOX (100) N/F, animals toxic over tested (mice; 100 mg/kg, 4.0 h) | TOX (300) N/F, animals toxic over tested (mice; 300 mg/kg, 0.5 h) | scMET (30) N/F, animals active over tested ([2]; 0.5 h) | scMET (30) N/F, animals active over tested ([2]; 4.0 h) | scMET (100) N/F, animals active over tested ([2]; 0.5 h) | scMET (100) N/F, animals active over tested ([2]; 4.0 h) | Ki (Dopamine 2 (D2)) | Ki (Sigma1) | Ki (Sigma2) | Ki [4] | Ki (Serotonin 2A (5-HT2A)) | Ki [5] | Ki [6] | Ki (Dopamine 1 (D1)) | other results
NC1(c2ccccc2)CC2CCC1C2 (stereo not drawn) [Compound 4a, 2-phenylbicyclo[2.2.1]heptan-2-amine] | > 10 µM | Severe Tremors, Death following clonic seizure | Death | 0/4 | 0/2 | 8/8 | 0/2 | 4/4 / | 0/1 0/1 | 0/1 0/1 | 0/1 0/1 | 0/1 0/1 | > 10 µM | 2.2 µM | 0.995 µM | > 10 µM | > 10 µM | > 10 µM | > 10 µM | > 10 µM | % inhibition of 1 nM [3H] (+)-MK-801 [3]: greater than 90%; IC50 [3]: 13.3 ± 0.63 µM; Ki [3]: 8.45 µM; Ki [7]: > 10 µM; MES (30) N/F, animals active over tested (MES-induced seizures; 0.5 h): 0/1 0/1; MES (30) N/F, animals active over tested (MES-induced seizures; 4.0 h): 0/1 0/1; MES (100) N/F, animals active over tested (MES-induced seizures; 4.0 h): 1/1
NC1(c2ccc(F)cc2)CC2CCC1C2 (stereo not drawn) [Compound 4b, 2-(4-fluorophenyl)bicyclo[2.2.1]heptan-2-amine] | > 10 µM | Severe Tremors, Clonic seizures | Death following clonic seizure | 0/4 | 0/2 | 8/8 | 0/4 | 4/4 / | 0/1 0/1 | 0/1 0/1 | 0/1 0/1 | 0/1 0/1 | > 10 µM | > 10 µM | > 10 µM | > 10 µM | > 10 µM | > 10 µM | > 10 µM | > 10 µM | Ki [7]: > 10 µM; MES (30) N/F, animals active over tested (MES-induced seizures; 0.5 h): 0/1 0/1; MES (30) N/F, animals active over tested (MES-induced seizures; 4.0 h): 0/1 0/1; MES (100) N/F, animals active over tested (MES-induced seizures; 0.5 h): 3/3; MES (100) N/F, animals active over tested (MES-induced seizures; 4.0 h): 0/3
c1ccc(C2(NCCN3CCCCC3)CC3CCC2C3)cc1 (stereo not drawn) [Compound 5a, 2-Phenyl-N-(2-(piperidin-1-yl)ethyl)bicyclo[2.2.1]heptan-2-amine] | > 10 µM | Clonic seizures | Death | 0/4 | 0/2 | 8/8 | 0/4 | 4/4 / | 0/1 0/1 | 0/1 0/1 | 0/1 0/1 | 0/1 0/1 | > 10 µM | > 10 µM | > 10 µM | 0.876 µM | 2.64 µM | > 10 µM | > 10 µM | > 10 µM | toxicity profile (in words) (mice; mouse, in vivo): acceptable toxicity profile; affinity for NMDA (in words) [3]: highest affinity for NMDA; % inhibition of 1 nM [3H] (+)-MK-801 [3]: greater than 90%; IC50 [3]: 7.86 ± 1.64 µM; Ki [3]: 5.28 µM; Ki [7]: > 10 µM; MES (30) N/F, animals active over tested (MES-induced seizures; 0.5 h): 0/1 0/1; MES (30) N/F, animals active over tested (MES-induced seizures; 4.0 h): 0/1 0/1; MES protection (in words) (MES-induced seizures; 100 mg/kg): MES neuroprotection activity; MES (100) N/F, animals active over tested (MES-induced seizures; 0.5 h): 3/3; MES (100) N/F, animals active over tested (MES-induced seizures; 4.0 h): 1/3; MES neuroprotective activity (in words) (MES-induced seizures; mouse, in vivo): greatest degree of protection from MES induced neural damage and death
